From ChEMBL document CHEMBL4038323, “Discovery and Kinetic Profiling of 7-Aryl-1,2,4-triazolo[4,3-a]pyridines: Positive Allosteric Modulators of the Metabotropic Glutamate Receptor 2” (J Med Chem, 2017) come the findings set out here.

One may read the Ki as a measure of affinity in units of concentration, obtained from inhibition or displacement. Read a high Ki as lower affinity. For orientation: Kd means the concentration at which binding is half-saturated. One may read the EC50 as the concentration giving half of the maximal effect.

For assay [1], the target named is T1, Metabotropic glutamate receptor 2 (Homo sapiens, UniProt Q14416). In words: Displacement of [3H]JNJ-46281222 from human metabotropic glutamate receptor 2 expressed in CHOK1 cell membranes assessed as dissociation rate constant measured every 30 sec for 120 mins by scintillation proximity assay. A digest of the protocol:
(§1)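 For the SPA competition association, CHO-K1_hmGlu2 membranes (20 µg) were pre-coupled 30 min to WGA SPA beads, then mixed with 6 nM [3H]JNJ-46281222, competitor and 1 mM glutamate. Counts were read every 30 s for 120 min at 28°C.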
For orientation: Displacement assays read how much labelled ligand stays bound in the presence of the test substance.
Target sequence in this assay (Q14416 19-872 limits assumed): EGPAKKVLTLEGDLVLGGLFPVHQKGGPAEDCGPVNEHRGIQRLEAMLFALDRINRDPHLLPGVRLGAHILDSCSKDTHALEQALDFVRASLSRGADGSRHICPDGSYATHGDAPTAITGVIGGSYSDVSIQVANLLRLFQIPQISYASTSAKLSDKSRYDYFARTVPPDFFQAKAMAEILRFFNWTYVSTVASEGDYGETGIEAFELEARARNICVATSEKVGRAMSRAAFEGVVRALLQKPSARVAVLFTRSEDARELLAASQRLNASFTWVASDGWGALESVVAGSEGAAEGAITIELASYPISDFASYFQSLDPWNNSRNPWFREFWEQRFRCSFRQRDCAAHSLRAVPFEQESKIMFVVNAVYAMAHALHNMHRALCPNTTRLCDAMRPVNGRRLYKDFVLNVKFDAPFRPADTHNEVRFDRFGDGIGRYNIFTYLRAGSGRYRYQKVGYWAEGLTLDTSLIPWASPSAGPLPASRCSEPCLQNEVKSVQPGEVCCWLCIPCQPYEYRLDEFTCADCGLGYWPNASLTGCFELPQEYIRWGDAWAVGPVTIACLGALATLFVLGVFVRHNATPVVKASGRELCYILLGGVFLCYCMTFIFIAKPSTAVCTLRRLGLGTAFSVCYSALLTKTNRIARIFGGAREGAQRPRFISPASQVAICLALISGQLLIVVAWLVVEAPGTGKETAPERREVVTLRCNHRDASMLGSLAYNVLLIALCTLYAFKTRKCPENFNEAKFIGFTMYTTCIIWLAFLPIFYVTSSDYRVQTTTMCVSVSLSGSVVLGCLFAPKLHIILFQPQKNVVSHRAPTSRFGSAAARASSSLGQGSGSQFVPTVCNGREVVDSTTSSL

The target in assay [2] is T1, Metabotropic glutamate receptor 2. Kind of assay: Displacement of [3H]JNJ-46281222 from human metabotropic glutamate receptor 2 expressed in CHOK1 cell membranes assessed as association rate constant measured every 30 sec for 120 mins by scintillation proximity assay. Put shortly:
as §1
Target sequence in this assay (Q14416 19-872 limits assumed): as above

The target is the same in assay [3]. In words: Displacement of [3H]JNJ-46281222 from human metabotropic glutamate receptor 2 expressed in CHOK1 cell membranes assessed as residence time measured every 30 sec for 120 mins by scintillation proximity assay. Put shortly: as §1
Target sequence in this assay (Q14416 19-872 limits assumed): as above
Assay [4] shares this target. Kind of assay: Displacement of [3H]-JNJ46281222 from human metabotropic glutamate receptor 2 expressed in CHOK1 cell membranes after 60 mins by microbeta counting analysis.
Target sequence in this assay (Q14416 whole entry): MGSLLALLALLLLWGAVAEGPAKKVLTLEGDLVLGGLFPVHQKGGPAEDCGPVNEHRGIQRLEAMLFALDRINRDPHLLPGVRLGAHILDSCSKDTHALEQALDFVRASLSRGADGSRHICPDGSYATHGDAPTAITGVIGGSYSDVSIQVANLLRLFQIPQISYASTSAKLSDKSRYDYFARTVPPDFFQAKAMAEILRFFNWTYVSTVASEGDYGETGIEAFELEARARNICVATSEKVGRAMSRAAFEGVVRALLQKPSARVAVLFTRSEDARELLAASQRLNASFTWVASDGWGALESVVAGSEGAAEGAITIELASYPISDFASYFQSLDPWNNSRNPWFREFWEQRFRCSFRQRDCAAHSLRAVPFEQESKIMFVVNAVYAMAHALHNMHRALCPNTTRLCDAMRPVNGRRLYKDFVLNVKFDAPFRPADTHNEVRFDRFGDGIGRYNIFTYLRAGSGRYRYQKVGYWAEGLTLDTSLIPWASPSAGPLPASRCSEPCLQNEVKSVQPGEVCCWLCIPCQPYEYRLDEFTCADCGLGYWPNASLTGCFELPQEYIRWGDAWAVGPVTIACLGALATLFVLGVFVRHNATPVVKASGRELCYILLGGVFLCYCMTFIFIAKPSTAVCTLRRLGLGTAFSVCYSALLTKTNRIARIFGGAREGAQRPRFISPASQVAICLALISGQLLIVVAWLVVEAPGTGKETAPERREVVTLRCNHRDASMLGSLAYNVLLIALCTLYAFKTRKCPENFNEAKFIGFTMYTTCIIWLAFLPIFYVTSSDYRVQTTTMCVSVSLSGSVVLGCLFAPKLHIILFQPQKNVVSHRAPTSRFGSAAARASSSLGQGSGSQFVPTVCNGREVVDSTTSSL
Assay [5] shares this target. Kind of assay: Binding affinity to human metabotropic glutamate receptor 2 expressed in CHOK1 cell membranes by scintillation proximity assay. On the technique in general: Scintillation proximity formats need no separation of bound from free tracer.
Target sequence in this assay (Q14416 whole entry): as above
Assay [6] has the same target. Kind of assay: Positive allosteric modulation of human metabotropic glutamate receptor 2 expressed in CHOK1 cell membranes assessed as increase in glutamate-induced [35S]GTPgammaS binding preincubated for 30 mins followed by [35S]GTPgammaS addition measured after 30 mins by Topcount scintillation counting method. The assay is classed as functional.
Target sequence in this assay (Q14416 whole entry): as above

As to `O[C@H]1CC[C@@H](Nc2ccc(-c3ccn4c(CC5CC5)nnc4c3C(F)(F)F)cc2Cl)CC1`, the K in assay [1] was found to be 0.058 min⁻¹; in assay [2], 5.7 ×10⁶ /M/min. Further, in assay [3], the TIME is 0.285 h.

With `CC(C)Nc1ccc(-c2ccn3c(CC4CC4)nnc3c2C(F)(F)F)cc1Cl`, affinity in assay [4] was put at a Ki of 0.00389 µM. In addition, the K was 0.121 min⁻¹ in assay [1] and 3.6 ×10⁷ /M/min in assay [2]. The same compound had a Kd in assay [5] of 0.0034 µM. The TIME in assay [3] was 0.137 h. The EC50 in assay [6] is 0.0174 µM.

As to `CCOCc1nnc2c(Cl)c(-c3ccc(Oc4ccc(C)nc4C)c(F)c3)ccn12`, affinity in assay [4] was put at a Ki of 0.00646 µM. For the same compound, the K amounted to 0.076 min⁻¹ in assay [1] and 3 ×10⁶ /M/min in assay [2]. For the same compound, the Kd in assay [5] worked out at 0.0252 µM. Besides, in assay [3], the TIME stood at 0.22 h. Moreover, the EC50 in assay [6] was 0.0741 µM.

For `Cc1ccc(Oc2ccc(-c3ccn4c(CC(F)(F)F)nnc4c3Cl)cc2F)c(C)n1`, the Ki in assay [4] was 0.00794 µM. The K is 0.096 min⁻¹ in assay [1] and 2.9 ×10⁷ /M/min in assay [2]. Binding in assay [5] was put at a Kd of 0.0033 µM. Moreover, in assay [3], the TIME came to 0.175 h. Also, in assay [6], the EC50 was 0.0295 µM.

Turning to `O[C@H]1CC[C@H](Nc2ccc(-c3ccn4c(CC5CC5)nnc4c3C(F)(F)F)cc2Cl)CC1`, the K stood at 0.033 min⁻¹ in assay [1] and 1.1 ×10⁷ /M/min in assay [2]. Further, the TIME in assay [3] was found to be 0.513 h.

In turn, `COc1ccc(CNc2ccc(-c3ccn4c(CC5CC5)nnc4c3C(F)(F)F)cc2F)cn1` gave an inhibition constant (Ki) in assay [4] of 0.00204 µM. Also, the K in assay [1] turned out to be 0.044 min⁻¹; in assay [2] it was 1.5 ×10⁷ /M/min. Moreover, the Kd in assay [5] was 0.0029 µM. Further, in assay [3], the TIME was determined as 0.378 h. In addition, in assay [6], the EC50 is 0.00589 µM.

As for `Cc1ccc(Oc2ccc(-c3ccn4c(CC5CC5)nnc4c3Cl)cc2F)c(C)n1`, the Ki in assay [4] is 0.00195 µM. The figures for the K in assay [1] and in assay [2] were 0.097 min⁻¹ and 6.3 ×10⁶ /M/min, respectively. Besides, in assay [5], the Kd turned out to be 0.0153 µM. The TIME in assay [3] worked out at 0.172 h. Besides, in assay [6], the EC50 is 0.0407 µM.

For `Cc1cc(-c2nc(CN3CCNCC3)no2)cc2c1C(=O)N(Cc1ccc(OC(F)(F)F)cc1)C2`, the K was found to be 0.128 min⁻¹ in assay [1] and 2.1 ×10⁵ /M/min in assay [2]. For the same compound, the TIME in assay [3] stood at 0.13 h.

As for `Fc1cc(-c2ccn3c(CC4CC4)nnc3c2Cl)ccc1Oc1ccnc(C2CC2)c1`, the affinity in assay [4] corresponds to a Ki of 0.0537 µM. Moreover, the K in assay [1] was found to be 0.073 min⁻¹; in assay [2] it was 1.7 ×10⁶ /M/min. This compound also registered a Kd in assay [5] of 0.0427 µM. Moreover, in assay [3], the TIME turned out to be 0.228 h. Further, in assay [6], the EC50 is 0.0871 µM.

In the case of `CC(C)Nc1ccc(-c2ccn3c(CC4CC4)nnc3c2Cl)cc1F`, the Ki in assay [4] is 0.0617 µM. The results for the K in assay [1] and in assay [2] were 0.101 min⁻¹ and 5 ×10⁶ /M/min, respectively. This compound yielded a Kd in assay [5] of 0.0203 µM. For the same compound, the TIME in assay [3] came out at 0.165 h. Also, in assay [6], the EC50 is 0.224 µM.

Consider `O[C@H]1CC[C@H](Oc2ccc(-c3ccn4c(CC(F)(F)F)nnc4c3Cl)cc2Cl)CC1`, for which the affinity in assay [4], expressed as Ki, was 0.0115 µM. The K in assay [1] came to 0.137 min⁻¹; in assay [2], 8.3 ×10⁶ /M/min. Besides, the affinity in assay [5], expressed as Kd, was 0.0166 µM. In assay [3], the TIME is 0.122 h. Also, the EC50 in assay [6] was 0.158 µM.

In assay [4], `Cc1ccc(Oc2ccc(-c3ccn4c(CC5CC5)nnc4c3C)cc2Cl)c(C)n1` gave a Ki of 0.0148 µM. Besides, the K worked out at 0.096 min⁻¹ in assay [1] and 5.5 ×10⁶ /M/min in assay [2]. The same compound yielded a Kd in assay [5] of 0.0174 µM. Besides, the TIME in assay [3] was 0.175 h. Moreover, in assay [6], the EC50 is 0.0174 µM.

On to `Clc1cc(-c2ccn3c(CC4CC4)nnc3c2Cl)ccc1NC1CCOCC1`, for which, in assay [4], the affinity, expressed as Ki, was 0.0389 µM. Besides, the values for the K in assay [1] and in assay [2] were 0.136 min⁻¹ and 7 ×10⁶ /M/min, respectively. Binding in assay [5] was characterised by a dissociation constant (Kd) of 0.0195 µM. Moreover, the TIME in assay [3] was 0.122 h. Moreover, the EC50 in assay [6] is 0.148 µM.

In assay [4], `CC(C)Nc1ccc(-c2ccn3c(CC4CC4)nnc3c2C(F)(F)F)cc1F` gave a Ki of 0.00891 µM. In addition, the K came to 0.1 min⁻¹ in assay [1] and 4.6 ×10⁷ /M/min in assay [2]. The compound also registered a Kd in assay [5] of 0.0022 µM. The TIME in assay [3] amounted to 0.167 h. Further, in assay [6], the EC50 is 0.0933 µM.

For `Cc1cc(Oc2ccc(-c3ccn4c(CC5CC5)nnc4c3Cl)cc2F)ccn1`, affinity in assay [4] was put at a Ki of 0.0631 µM. For the same compound, the K was 0.096 min⁻¹ in assay [1] and 2.6 ×10⁶ /M/min in assay [2]. Also, in assay [5], binding was characterised by a dissociation constant (Kd) of 0.0376 µM. The TIME in assay [3] turned out to be 0.173 h. Further, the EC50 in assay [6] was 0.251 µM.

The compound `Clc1cc(-c2ccn3c(CC4CC4)nnc3c2Cl)ccc1OC1CCOCC1` showed a Ki in assay [4] of 0.0229 µM. In addition, the K in assay [1] was 0.092 min⁻¹; in assay [2], 3.3 ×10⁶ /M/min. This compound showed a Kd in assay [5] of 0.0281 µM. The TIME in assay [3] was 0.182 h. For the same compound, in assay [6], the EC50 was 0.224 µM.

`FC(F)(F)c1c(-c2ccc(CNC3CCOCC3)c(Cl)c2)ccn2c(CC3CC3)nnc12`: in assay [4], the Ki is 0.0617 µM. For the same compound, the K in assay [1] is 0.091 min⁻¹; in assay [2], 1.7 ×10⁶ /M/min. The Kd in assay [5] came out at 0.054 µM. For the same compound, the TIME in assay [3] is 0.183 h. Further, the 50% effective concentration (EC50) in assay [6] was 0.631 µM.

As for `FC(F)(F)c1c(-c2ccc(NC3CC3)c(Cl)c2)ccn2c(CC3CC3)nnc12`, in assay [4], the Ki was 0.00224 µM. Moreover, the K in assay [1] came to 0.088 min⁻¹; in assay [2], 7.7 ×10⁷ /M/min. The dissociation constant (Kd) in assay [5] is 0.0012 µM. In addition, the TIME in assay [3] came to 0.188 h. Moreover, in assay [6], the EC50 was 0.00776 µM.

In assay [4], `O[C@H]1CC[C@H](Oc2ccc(-c3ccn4c(CC5CC5)nnc4c3C(F)(F)F)cc2Cl)CC1` showed a Ki of 0.00191 µM. In addition, the K in assay [1] was determined as 0.036 min⁻¹; in assay [2], 1.2 ×10⁷ /M/min. The Kd in assay [5] stood at 0.003 µM. Also, the TIME in assay [3] was 0.468 h. The EC50 in assay [6] is 0.0251 µM.

In assay [4], `O[C@H]1CC[C@@H](Oc2ccc(-c3ccn4c(CC(F)(F)F)nnc4c3Cl)cc2Cl)CC1` gave a Ki of 0.0324 µM. Besides, the results for the K in assay [1] and in assay [2] were 0.056 min⁻¹ and 6.9 ×10⁶ /M/min, respectively. In assay [5], the affinity, expressed as Kd, was 0.0081 µM. In addition, in assay [3], the TIME turned out to be 0.295 h. The EC50 in assay [6] was 0.0977 µM.

For the compound `Cc1ccc(Oc2ccc(-c3ccn4c(CC5CC5)nnc4c3C)cc2F)c(C)n1`, the Ki in assay [4] was 0.0219 µM. Besides, the K in assay [1] was 0.086 min⁻¹; in assay [2], 8.6 ×10⁶ /M/min. The same compound returned a Kd in assay [5] of 0.01 µM. Besides, the TIME in assay [3] was determined as 0.193 h. Further, the EC50 in assay [6] is 0.0776 µM.

Consider `CCc1cc(Oc2ccc(-c3ccn4c(CC5CC5)nnc4c3Cl)cc2F)ccn1`, for which the Ki in assay [4] is 0.0186 µM. Moreover, the K in assay [1] is 0.069 min⁻¹; in assay [2], 3 ×10⁶ /M/min. Also, the Kd in assay [5] is 0.0233 µM. Further, in assay [3], the TIME came to 0.24 h. Further, the EC50 in assay [6] is 0.1 µM.

For the compound `Cc1ccc(Oc2ccc(-c3ccn4c(CC5CC5)nnc4c3C(C)C)cc2F)c(C)n1`, the Ki in assay [4] was 0.0251 µM. In addition, the K in assay [1] was 0.07 min⁻¹; in assay [2], 6.5 ×10⁶ /M/min. In assay [5], this compound had an equilibrium dissociation constant (Kd) of 0.0107 µM. Besides, the TIME in assay [3] was 0.237 h. In assay [6], the EC50 is 0.0282 µM.

Turning to `COc1ccc(CNc2ccc(-c3ccn4c(CC5CC5)nnc4c3C(F)(F)F)cc2)cn1`, in assay [4], the Ki was 0.00316 µM. Further, the figures for the K in assay [1] and in assay [2] were 0.069 min⁻¹ and 3.4 ×10⁷ /M/min, respectively. In assay [5], this compound yielded a Kd of 0.002 µM. Further, in assay [3], the TIME was 0.243 h. Also, in assay [6], the EC50 is 0.0151 µM.

Consider `Cc1c(OCc2cccc(-c3ccc(C(=O)O)cc3)c2)cc2c(c1C)C(=O)C(C1CCCC1)C2` (stereo not drawn), for which the results for the K in assay [1] and in assay [2] were 0.086 min⁻¹ and 4.6 ×10⁶ /M/min, respectively. In addition, the TIME in assay [3] is 0.193 h.
